In ChEMBL document CHEMBL1125602, “Inhibitors of the protease from human immunodeficiency virus: design and modeling of a compound containing a dihydroxyethylene isostere insert with high binding affinity and effective antiviral activity” (J Med Chem, 1991):

Assays:
[1] = biological target: Human immunodeficiency virus type 1 protease (Human immunodeficiency virus 1, UniProt Q72874); test: Inhibitory activity against HIV-1 protease
In short: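 Recombinant HIV-1 protease refolded from E. coli inclusion bodies; substrate GSP (H-Val-Ser-Gln-Asn-Tyr-Pro-Ile-Val-OH) at 2.5 mM. Run at 30 °C in 100 mM sodium acetate pH 5.5 with 10% glycerol, 5% ethylene glycol, 0.1% Nonidet P-40. Inhibitor added before enzyme, five to seven concentrations. Stopped at 30 min with TFA, products by HPLC; Ki from Dixon plots.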

[2] = The compound was tested for its antiviral activity against vaccinia virus in CV-1 monkey cells at 10 uM; format: functional; conditions: Cercopithecidae

## CC[C@H](C)[C@H](NC(=O)[C@H](CC(C)C)[C@@H](O)[C@H](O)[C@H](CC(C)C)NC(=O)[C@H](Cc1c[nH]cn1)NC(=O)COc1cccc2ccccc12)C(=O)NCc1ccccn1
[1]
  Ki: 7 nM

## CC[C@H](C)[C@H](NC(=O)[C@H](C(C)C)[C@@H](O)[C@H](O)[C@H](CC(C)C)NC(=O)[C@H](Cc1c[nH]cn1)NC(=O)[C@@H](Cc1ccccc1)NC(=O)OC(C)(C)C)C(=O)NCc1ccccn1
[1]
  Ki: 28 nM

## CC[C@H](C)[C@H](NC(=O)[C@H](C(C)C)[C@@H](O)[C@H](O)[C@H](CC(C)C)NC(=O)[C@H](Cc1c[nH]cn1)NC(=O)COc1cccc2ccccc12)C(=O)NCc1ccccn1
[1]
  Ki: 5 nM

## CC[C@H](C)[C@H](NC(=O)[C@H](C(C)C)[C@@H](O)[C@H](O)[C@H](CC1CCCCC1)NC(=O)[C@H](Cc1c[nH]cn1)NC(=O)COc1cccc2ccccc12)C(=O)NCc1ccccn1
[1]
  Ki: < 1 nM

## CC[C@H](C)[C@H](NC(=O)[C@H](C(C)C)[C@@H](O)[C@H](O)[C@H](CC1CCCCC1)NC(=O)[C@H](Cc1c[nH]cn1)NC(=O)CN)C(=O)NCc1ccccn1
[1]
  Ki: 11 nM
[2]
  inhibition at 10 µM: 0%

## CC[C@H](C)[C@H](NC(=O)[C@H](C(C)C)[C@@H](O)[C@H](O)[C@H](CC1CCCCC1)NC(=O)[C@H](Cc1c[nH]cn1)NC(=O)COc1ccccc1)C(=O)NCc1ccccn1
[1]
  Ki: 2 nM
[2]
  inhibition at 10 µM: 100%

## CC[C@H](C)[C@H](NC(=O)[C@H](C(C)C)[C@H](O)[C@H](O)[C@H](CC(C)C)NC(=O)[C@H](Cc1c[nH]cn1)NC(=O)[C@@H](Cc1ccccc1)NC(=O)OC(C)(C)C)C(=O)NCc1ccccn1
[1]
  Ki: 500 nM

## CC[C@H](C)[C@H](NC(=O)[C@@H](CC(C)C)[C@@H](O)[C@H](O)[C@H](CC(C)C)NC(=O)[C@H](Cc1c[nH]cn1)NC(=O)COc1cccc2ccccc12)C(=O)NCc1ccccn1
[1]
  Ki: 220 nM

## CC[C@H](C)[C@H](NC(=O)[C@H](C(C)C)[C@@H](O)[C@H](O)[C@H](CC(C)C)NC(=O)[C@H](Cc1c[nH]cn1)NC(=O)COc1ccccc1)C(=O)NCc1ccccn1
[1]
  Ki: 5 nM

## CC[C@H](C)[C@H](NC(=O)[C@H](CC1CCCCC1)[C@@H](O)[C@H](O)[C@H](CC1CCCCC1)NC(=O)[C@H](Cc1c[nH]cn1)NC(=O)COc1cccc2ccccc12)C(=O)NCc1ccccn1
[1]
  Ki: 26 nM

## CC[C@H](C)[C@H](NC(=O)[C@H](CC(C)C)[C@@H](O)[C@H](O)[C@H](CC1CCCCC1)NC(=O)[C@H](Cc1c[nH]cn1)NC(=O)COc1cccc2ccccc12)C(=O)NCc1ccccn1
[1]
  Ki: 5 nM

## CC[C@H](C)[C@H](NC(=O)[C@H](C(C)C)[C@@H](O)[C@H](O)[C@H](CC1CCCCC1)NC(=O)[C@H](Cc1c[nH]cn1)NC(=O)CO)C(=O)NCc1ccccn1
[1]
  Ki: 4 nM
[2]
  inhibition at 10 µM: 0%

## CC[C@H](C)[C@H](NC(=O)[C@H](C(C)C)[C@@H](O)[C@H](O)[C@H](CC1CCCCC1)NC(=O)CC1CCCCC1)C(=O)NCc1ccccn1
[1]
  Ki: 22 nM
[2]
  inhibition at 10 µM: 80%

## CC[C@H](C)[C@H](NC(=O)[C@@H](Cc1ccccc1)[C@@H](O)[C@H](O)[C@H](Cc1ccccc1)NC(=O)[C@H](Cc1c[nH]cn1)NC(=O)COc1cccc2ccccc12)C(=O)NCc1ccccn1
[1]
  Ki: 12 nM
